Results reported in ChEMBL document CHEMBL1817575, “Extended targeting potential and improved synthesis of Microcin C analogs as antibacterials” (Bioorg Med Chem, 2011).
Active and inactive are the calls of the source. No cut-off for these calls is given here. Residues, ends and D or L forms follow the SMILES beside them. *: point of attachment. X7 = CC[C@H](C)[C@H](N*)C(=O)NS(=O)(=O)OC[C@H]1O[C@@H](n2cnc3c(N)ncnc32)[C@H](O)[C@@H]1O; NHTrityl = c1ccc(C(N*)(c2ccccc2)c2ccccc2)cc1; Pbf = Cc1c(C)c(S(=O)(=O)*)c(C)c2c1OC(C)(C)C2; tBu = CC(C)(C)*; For = O=C*

Legend:
Escherichia coli [1] = assay: Antibacterial activity against Escherichia coli Ara-Yej (BW39758) at <= 0.63 uM after 8 hrs; type: functional, organism-based
Procedure, shortened: (§1)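 Overnight LB cultures were regrown in fresh LB, with or without 5 mM L-arabinose, to OD600 0.1. Compounds were serially titrated in 96-well plates in LB with or without 5 mM L-arabinose, and cells were added. Plates were incubated at 37 °C, and growth inhibition was read as OD600 after 8 h.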

Escherichia coli [2] = assay: Antibacterial activity against yej or pepA,B,N-genes disrupted Escherichia coli after 8 hrs; type: functional, organism-based; procedure, shortened: as §1

With `CC[C@H](C)[C@H](NC(=O)[C@H](C)NC(=O)[C@H](CC(=O)NC(c1ccccc1)(c1ccccc1)c1ccccc1)NC(=O)CNC(=O)[C@@H](NC(=O)[C@H](CCCNC(=N)NS(=O)(=O)c1c(C)c(C)c2c(c1C)CC(C)(C)O2)NC(=O)[C@H](CCSC)NC=O)[C@@H](C)OC(C)(C)C)C(=O)NS(=O)(=O)OC[C@H]1O[C@@H](n2cnc3c(N)ncnc32)[C@H](O)[C@@H]1O` (For-MR(Pbf)T(tBu)GD(NHTrityl)A-X7) the Activity (Escherichia coli [1]) was “Active” and the Activity (Escherichia coli [2]) was “inactive”.
